Data from ChEMBL document CHEMBL3875213, “Quinolines: Microwave-assisted synthesis and their antifungal, anticancer and radical scavenger properties” (Bioorg Med Chem, 2017).
Values after ≈ are worked out from the molar mass of the structure shown. Active and inactive are the calls of the source. The calls are words filed in the database; no cut-off is given here.

How the values were obtained:
Candida albicans [1] = test: Growth inhibition of Candida albicans ATCC 10231 at 3.9 ug/ml incubated for 48 hrs under dark condition by broth microdilution assay relative to amphotericin B; type: functional; details: ATCC 10231, 48 h, read-out: GI
Procedure, shortened: (§1)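 Yeast broth microdilution (CLSI M27-A3), RPMI-1640, inoculum 1-5 x 10^3 CFU/mL, DMSO ≤1%, 48 h at 30 °C in a moist, dark chamber. […]. Triplicate; amphotericin B as positive control.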

Candida albicans [2] = test: Growth inhibition of Candida albicans ATCC 10231 at 7.81 ug/ml incubated for 48 hrs under dark condition by broth microdilution assay relative to amphotericin B; type: functional; details: ATCC 10231, 48 h, read-out: GI; procedure, shortened: as §1
Candida albicans [3] = test: Growth inhibition of Candida albicans ATCC 10231 at 15.62 ug/ml incubated for 48 hrs under dark condition by broth microdilution assay relative to amphotericin B; type: functional; details: ATCC 10231, 48 h, read-out: GI; procedure, shortened: as §1
Candida albicans [4] = test: Growth inhibition of Candida albicans ATCC 10231 at 31.25 ug/ml incubated for 48 hrs under dark condition by broth microdilution assay relative to amphotericin B; type: functional; details: ATCC 10231, 48 h, read-out: GI; procedure, shortened: as §1
Candida albicans [5] = test: Growth inhibition of Candida albicans ATCC 10231 at 62.5 ug/ml incubated for 48 hrs under dark condition by broth microdilution assay relative to amphotericin B; type: functional; details: ATCC 10231, 48 h, read-out: GI; procedure, shortened: as §1
Candida albicans [6] = test: Growth inhibition of Candida albicans ATCC 10231 at 125 ug/ml incubated for 48 hrs under dark condition by broth microdilution assay relative to amphotericin B; type: functional; details: ATCC 10231, 48 h, read-out: GI; procedure, shortened: as §1
Candida albicans [7] = test: Growth inhibition of Candida albicans ATCC 10231 at 250 ug/ml incubated for 48 hrs under dark condition by broth microdilution assay relative to amphotericin B; type: functional; details: ATCC 10231, 48 h, read-out: GI; procedure, shortened: as §1
Candida albicans [8] = test: Antifungal activity against Candida albicans ATCC 10231 incubated for 48 hrs under dark condition by broth microdilution assay; type: functional; details: ATCC 10231, 48 h
Procedure, shortened: (§2)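 Broth microdilution per CLSI M27-A3 in RPMI-1640. Inocula adjusted to 1-5 x 10^3 CFU/mL. Stocks in DMSO (≤1%), final 3.9-250.0 µg/mL. Incubated 48 h at 30 °C in a moist, dark chamber, read at OD 405. % inhibition computed from growth and sterility control wells, run in triplicate. MIC80/MIC50 taken from four-parameter logistic concentration-response curves; amphotericin B as positive control.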

[9] = Antifungal activity against Cryptococcus neoformans ATCC 32264 incubated for 48 hrs under dark condition by broth microdilution assay; type: functional; procedure, shortened: as §2
[10] = Antiproliferative activity against human NCI-H226 cells harboring TP53 mutant after 24 hrs by MTT assay; type: functional, cell-based; details: NCI-H226, 24 h
Procedure, shortened: (§3)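 Cells grown in medium with 10% foetal bovine serum and 1% L-glutamine at 37 °C, 5% CO2, seeded at 1 x 10^5 cells/well. Exposed to compound at 1.0-1,000 µg/mL for 24 h. MTT added, absorbance read at 540 nm 3 h later. IC50 obtained by non-linear regression of viability data.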

[11] = Antioxidant activity assessed as DPPH radical scavenging activity at 160 uM incubated for 30 mins under dark condition; type: functional
Procedure, shortened: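 Compound at 160 µM incubated with 100 µM DPPH in ethanolic medium, stirred in the dark for 30 min, read at 517 nm. Resveratrol as positive control. Three independent experiments, each in triplicate.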

[12] = Antiproliferative activity against human CCD-19Lu cells after 24 hrs by MTT assay; type: cell-based; procedure, shortened: as §3
NCI-H226 = test: Selectivity index, ratio of IC50 for human CCD-19Lu cells to IC50 for human NCI-H226 cells; type: functional
Procedure, shortened: (§4)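 Selectivity index equals IC50 in non-tumour CCD 19-Lu lung fibroblasts divided by IC50 in the tumour line. Both IC50s come from the 24 h MTT assay (read at 540 nm) over 1.0-1,000 µg/mL.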

[13] = Antioxidant activity assessed as DPPH radical scavenging activity incubated for 30 mins under dark condition; type: functional
Procedure, shortened: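 DPPH (100 µM) in ethanolic medium, stirred 30 min in the dark, absorbance at 517 nm. Compound varied from 0 to 160 µg/mL to find the concentration scavenging 50% of radicals. Three independent experiments, each in triplicate.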

[14] = Antioxidant activity assessed as fluorescent light-induced superoxide anion scavenging activity at 160 uM incubated for 10 mins by nitroblue tetrazolium dye based assay; type: functional
Procedure, shortened: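 Superoxide generated photochemically in 50 mM phosphate buffer pH 7.8 with 13 mM L-methionine, 75 µM nitroblue tetrazolium, 100 µM EDTA and 2 µM riboflavin. Compound at 160 µM. 10 min at 25 °C under fluorescent light; dark controls. Read at 575 nm. Resveratrol as positive control; three independent experiments in triplicate.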

[15] = Antioxidant activity assessed as fluorescent light-induced superoxide anion scavenging activity incubated for 10 mins by nitroblue tetrazolium dye based assay; type: functional
Procedure, shortened: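 Riboflavin/light superoxide system: 50 mM phosphate pH 7.8, 13 mM L-methionine, 75 µM NBT, 100 µM EDTA, 2 µM riboflavin, compound 0-200 µg/mL. Fluorescent light for 10 min at 25 °C, dark controls, scavenging measured at 575 nm. Resveratrol as reference.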

[16] = Antiproliferative activity against human Hep2C cells after 24 hrs by MTT assay; type: functional, cell-based; procedure, shortened: as §3
[17] = Selectivity index, ratio of IC50 for human CCD-19Lu cells to IC50 for human Hep2C cells; type: functional; procedure, shortened: as §4
[18] = Antiproliferative activity against human TOV21G harboring wild type TP53 cells after 24 hrs by MTT assay; type: functional, cell-based; procedure, shortened: as §3

Structure (SMILES)	MIC50 (Candida albicans [8])	MIC80 (Candida albicans [8])	MIC50 [9]	MIC80 [9]	inhibition of growth at 3.9 µg/mL (Candida albicans [1])	inhibition of growth at 7.81 µg/mL (Candida albicans [2])	inhibition of growth at 15.62 µg/mL (Candida albicans [3])	inhibition of growth at 31.25 µg/mL (Candida albicans [4])	inhibition of growth at 62.5 µg/mL (Candida albicans [5])	inhibition of growth at 125 µg/mL (Candida albicans [6])	inhibition of growth at 250 µg/mL (Candida albicans [7])	IC50 [10]	Activity [11]	IC50 [12]	Ratio IC50 (NCI-H226)	Activity [14]	IC50 [16]	Ratio IC50 [17]	also measured
O=[N+]([O-])c1cccc(-c2cc(-c3ccccc3)c3cc(Br)ccc3n2)c1	> 250 µg/mL	> 250 µg/mL	> 250 µg/mL	> 250 µg/mL	0%	0%	3.43%	4.86%	4.99%	5.11%	9.14%	8.5 µM	35 to 40%						
Fc1ccc(-c2cc(-c3ccccc3)c3cc(Br)ccc3n2)cc1	> 250 µg/mL	> 250 µg/mL	15.6 µg/mL (≈ 41.2 µM)	> 250 µg/mL	0.19%	1.37%	4.24%	4.35%	4.13%	6.09%	17.2%					Active	5 µM		IC50 [18]: 570 µM
c1ccc(-c2cc(-c3ccccc3)c3c4c(ccc3n2)OCO4)cc1	> 250 µg/mL	> 250 µg/mL	31.2 µg/mL (≈ 95.9 µM)	250 µg/mL (≈ 768 µM)	0%	0%	3.62%	5.74%	8.77%	13.5%	24.2%	40 µM		354 µM	8	Active	951 µM	0	

Second part, led by results:

MIC50 (Candida albicans [8])	MIC80 (Candida albicans [8])	MIC50 [9]	MIC80 [9]	Structure (SMILES)	inhibition of growth at 3.9 µg/mL (Candida albicans [1])	inhibition of growth at 7.81 µg/mL (Candida albicans [2])	inhibition of growth at 15.62 µg/mL (Candida albicans [3])	inhibition of growth at 31.25 µg/mL (Candida albicans [4])	inhibition of growth at 62.5 µg/mL (Candida albicans [5])	inhibition of growth at 125 µg/mL (Candida albicans [6])	inhibition of growth at 250 µg/mL (Candida albicans [7])	IC50 [10]	Activity [11]	IC50 [12]	Ratio IC50 (NCI-H226)	Activity [14]	IC50 [16]	Ratio IC50 [17]	also measured
250 µg/mL (≈ 682 µM)	> 250 µg/mL	250 µg/mL (≈ 682 µM)	> 250 µg/mL	Brc1ccc2nc(C3CCCCC3)cc(-c3ccccc3)c2c1	0%	0%	0%	1.49%	3.29%	11.3%	37.2%	91 µM	45 to 55%	490 µM	5	Active			SC50 [13]: 118 µM; SC50 [15]: > 250 µM
250 µg/mL (≈ 766 µM)	> 250 µg/mL	125 µg/mL (≈ 383 µM)	> 250 µg/mL	O=[N+]([O-])c1ccc2c(-c3ccccc3)cc(-c3ccccc3)nc2c1	3.42%	4.97%	7.07%	10.6%	19.8%	38.5%	54.8%	559 µM							
62.5 µg/mL (≈ 166 µM)	125 µg/mL (≈ 332 µM)	62.5 µg/mL (≈ 166 µM)	250 µg/mL (≈ 664 µM)	Oc1ccc(-c2cc(-c3ccccc3)c3cc(Br)ccc3n2)cc1	2.41%	3.56%	4.5%	6.17%	9.63%	21.2%	45.8%	8 µM		104 µM	13	Active	105 µM	0	
